From ChEMBL document CHEMBL1127531, “Selective type IV phosphodiesterase inhibitors as antiasthmatic agents. The syntheses and biological activities of 3-(cyclopentyloxy)-4-methoxybenzamides and analogues” (J Med Chem, 1994)
One block for each molecule: values may come before it.

Tests used:
Phosphodiesterase 4A = biological target: T1, Phosphodiesterase 4A (Sus scrofa, UniProt O77823); test: Inhibitory potency against pig aortic PDE IV
T1 sequence (O77823 whole entry): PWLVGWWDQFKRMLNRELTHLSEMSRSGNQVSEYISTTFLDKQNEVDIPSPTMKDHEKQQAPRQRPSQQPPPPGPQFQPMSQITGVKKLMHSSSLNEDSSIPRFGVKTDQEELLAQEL
Summary of the method: (§1)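 Pig aortic PDE isozymes were separated by DEAE-trisacryl anion-exchange chromatography. PDE III was assayed in the presence of rolipram (10 µM) and PDE IV in the presence of siguazodan (10 µM) to exclude cross-contamination.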

[1] = Inhibitory potency against pig aortic PDE III.; design: species or system Sus scrofa; summary of the method: as §1
[2] = biological target: Phosphodiesterase 1 (Sus scrofa); test: Inhibitory potency against pig aortic PDE I.
Phosphodiesterase 4 [3] = biological target: T2, Phosphodiesterase 4 (Homo sapiens, UniProt P27815+Q08499+Q07343+Q08493); test: Inhibition of solubilized eosinophil PDE IV; assay type: protein assay, Cavia porcellus
Cavia porcellus [4] = species: Cavia porcellus; test: Inhibition of superoxide O2-generation from guinea pig peritoneal eosinophils; assay type: functional
Summary of the method: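 Guinea pig peritoneal eosinophils (10^6/well) were incubated for 45 min at 37 °C in HBSS with p-iodonitrotetrazolium violet (0.5 mg/mL). Superoxide was measured as SOD-inhibitable dye reduction: cells were pelleted and dissolved overnight at room temperature in DMSO/0.6 M HCl, and absorbance was read at 492 nm.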

Cavia porcellus [5] = test: In vivo bronchodilator effect on histamine-induced bronchospasm in anaesthetized guinea pigs at 20 ug intravenous dose; assay type: functional
Cavia porcellus [6] = test: In vivo bronchodilator effect on histamine-induced bronchospasm in anaesthetized guinea pigs at 200 ug intravenous dose; assay type: functional
Cavia porcellus [7] = test: In vivo bronchodilator effect on histamine-induced bronchospasm in anaesthetized guinea pigs at 100 ug intravenous dose; assay type: functional
Phosphodiesterase 4 [8] = biological target: T2, Phosphodiesterase 4; test: Inhibition of guinea pig PDE IV; assay type: protein assay, Cavia porcellus; settings: target entry is the homologue from another species
Cavia porcellus [9] = test: In vivo bronchodilator effect on histamine-induced bronchospasm in anaesthetized guinea pigs at 50 ug intravenous dose; assay type: functional
Cavia porcellus [10] = test: In vivo bronchodilator effect on histamine-induced bronchospasm in anaesthetized guinea pigs at 10 ug intravenous dose; assay type: functional

IC50 (Phosphodiesterase 4A): 0.2 µM
SMILES: COc1ccc(C(=S)Nc2ccccc2Cl)cc1OC1CCCC1

IC50 (Phosphodiesterase 4A): > 1000 µM
SMILES: COc1ccc(C(=O)Nc2ccccc2Cl)cc1OC(=O)c1ccccc1

IC50 (Phosphodiesterase 4A): 0.3 µM
IC50 [1]: > 1000 µM
IC50 [2]: > 1000 µM
SMILES: COc1ccc(C(=O)Nc2ccccc2C)cc1OC1CCCC1

IC50 (Phosphodiesterase 4 [3]): 0.005 µM
IC50 (Cavia porcellus [4]): 0.53 µM
IC50 (Phosphodiesterase 4A): 0.023 µM
IC50 [1]: > 1000 µM
IC50 (Phosphodiesterase 4 [8]): 0.023 µM
SMILES: COc1ccc(C(=O)Nc2c(Cl)cccc2Cl)cc1OC1CCCC1
Reduction (Cavia porcellus [5]): 55%
Duration (Cavia porcellus [6]): 30 min
Duration (Cavia porcellus [7]): 34 min
Reduction (Cavia porcellus [7]): 48%

IC50 (Phosphodiesterase 4 [3]): 0.018 µM
IC50 (Cavia porcellus [4]): 0.58 µM
IC50 (Phosphodiesterase 4A): 0.07 µM
IC50 [1]: > 1000 µM
IC50 (Phosphodiesterase 4 [8]): 0.066 µM
IC50 [2]: > 1000 µM
SMILES: COc1ccc(C(=O)Nc2c(F)cccc2F)cc1OC1CCCC1
Reduction (Cavia porcellus [5]): 54%
Duration (Cavia porcellus [6]): 48 min
Duration (Cavia porcellus [7]): 18 min
Reduction (Cavia porcellus [7]): 29%

IC50 (Phosphodiesterase 4A): 1.2 µM
IC50 [1]: > 40 µM
SMILES: COc1ccc(C(=O)Nc2ccccc2C(C)=O)cc1OC1CCCC1

IC50 (Phosphodiesterase 4 [3]): 0.0025 µM
IC50 (Cavia porcellus [4]): 0.48 µM
IC50 (Phosphodiesterase 4A): 0.008 µM
IC50 (Phosphodiesterase 4 [8]): 0.0085 µM
SMILES: CCCCOc1cc(C(=O)Nc2c(Cl)cncc2Cl)ccc1OC
Reduction (Cavia porcellus [5]): 78%
Duration (Cavia porcellus [6]): 32 min
Duration (Cavia porcellus [7]): 34 min
Reduction (Cavia porcellus [7]): 52%

IC50 (Phosphodiesterase 4A): 0.02 µM
SMILES: COc1ccc(C(=O)Nc2c(Cl)c(F)nc(F)c2Cl)cc1OC1CCCC1

IC50 (Phosphodiesterase 4A): 1.7 µM
IC50 [1]: > 40 µM
IC50 [2]: > 40 µM
SMILES: COc1ccc(C(=O)Nc2ccccc2C(=O)c2ccccc2)cc1OC1CCCC1

IC50 (Phosphodiesterase 4A): 1.3 µM
IC50 [1]: > 40 µM
IC50 [2]: > 40 µM
SMILES: COc1ccc(C(=O)Nc2cccc(Cl)c2)cc1OC1CCCC1

IC50 (Phosphodiesterase 4A): 0.1 µM
SMILES: COc1ccc(C(=O)Nc2c(F)c(F)nc(F)c2Cl)cc1OC1CCCC1

IC50 (Phosphodiesterase 4A): 6.5 µM
SMILES: COc1ccc(C(=O)Nc2nccs2)cc1OC1CCCC1

IC50 (Phosphodiesterase 4A): 0.25 µM
SMILES: COc1ccc(C(=O)Nc2cnccn2)cc1OC1CCCC1

IC50 (Phosphodiesterase 4A): 3 µM
IC50 [1]: > 40 µM
IC50 [2]: > 40 µM
SMILES: COC(=O)c1ccccc1NC(=O)c1ccc(OC)c(OC2CCCC2)c1

IC50 (Phosphodiesterase 4 [3]): 0.065 µM
IC50 (Cavia porcellus [4]): 0.17 µM
IC50 (Phosphodiesterase 4A): 0.1 µM
IC50 [1]: > 200 µM
IC50 (Phosphodiesterase 4 [8]): 0.106 µM
SMILES: COc1ccc(C(=O)Nc2c(C)cccc2C)cc1OC1CCCC1
Duration (Cavia porcellus [7]): 16 min
Reduction (Cavia porcellus [7]): 24%

IC50 (Phosphodiesterase 4A): 0.2 µM
SMILES: COc1ccc(C(=O)Nc2c(C)nsc2C#N)cc1OC1CCCC1

IC50 (Phosphodiesterase 4A): 0.001 µM
SMILES: COc1ccc(C(=O)Nc2c(Cl)cncc2Cl)cc1OC1CC2CCC1C2 (stereo in doubt; (+)16g)

IC50 (Phosphodiesterase 4 [3]): 0.002 µM
IC50 (Cavia porcellus [4]): 0.3 µM
IC50 (Phosphodiesterase 4A): 0.002 µM
IC50 (Phosphodiesterase 4 [8]): 0.0023 µM
SMILES: COc1ccc(C(=O)Nc2c(Cl)c[n+]([O-])cc2Cl)cc1OC1CCCC1
Duration (Cavia porcellus [9]): 18 min
Reduction (Cavia porcellus [9]): 45%
Duration (Cavia porcellus [7]): 39 min
Reduction (Cavia porcellus [7]): 54%

IC50 (Phosphodiesterase 4A): 0.12 µM
SMILES: COc1ccc(C(=O)Nc2cnccc2Cl)cc1OC1CCCC1

IC50 (Phosphodiesterase 4A): 0.5 µM
SMILES: COc1ccc(C(=O)Nc2c(C)nsc2C)cc1OC1CCCC1

IC50 (Phosphodiesterase 4A): 0.4 µM
SMILES: COc1ccc(C(=O)Nc2c(F)cccc2F)cc1OC1CCCCC1

IC50 (Phosphodiesterase 4A): 0.8 µM
SMILES: COc1ccc(C(=O)Nc2ccncc2)cc1OC1CCCC1

IC50 (Phosphodiesterase 4 [3]): 0.051 µM
IC50 (Cavia porcellus [4]): 0.45 µM
IC50 (Phosphodiesterase 4A): 0.19 µM
IC50 [1]: > 200 µM
IC50 (Phosphodiesterase 4 [8]): 0.186 µM
IC50 [2]: > 200 µM
SMILES: COc1ccc(C(=O)Nc2ccccc2Cl)cc1OC1CCCC1
Duration (Cavia porcellus [7]): 27 min
Reduction (Cavia porcellus [7]): 43%

IC50 (Phosphodiesterase 4A): 0.07 µM
SMILES: CCCCOc1cc(C(=O)Nc2c(Br)cncc2Br)ccc1OC

IC50 (Phosphodiesterase 4A): 1 µM
SMILES: COc1ccc(C(=O)Nc2ccccn2)cc1OC1CCCC1

IC50 (Phosphodiesterase 4 [3]): 0.002 µM
IC50 (Cavia porcellus [4]): 0.03 µM
IC50 (Phosphodiesterase 4A): 0.016 µM
IC50 (Phosphodiesterase 4 [8]): 0.016 µM
SMILES: COc1ccc(C(=O)Nc2ccncc2Cl)cc1OC1CCCC1
Reduction (Cavia porcellus [5]): 26%
Duration (Cavia porcellus [6]): 15 min

IC50 (Phosphodiesterase 4A): 0.1 µM
SMILES: COc1ccc(C(=O)Nc2c(Cl)cncc2Cl)cc1OC

IC50 (Phosphodiesterase 4 [3]): 0.145 µM
IC50 (Cavia porcellus [4]): > 10 µM
IC50 (Phosphodiesterase 4A): 2.6 µM
IC50 [1]: > 1000 µM
IC50 (Phosphodiesterase 4 [8]): 2.566 µM
SMILES: COc1ccc(C(=O)Nc2ccccc2)cc1OC1CCCC1
Reduction (Cavia porcellus [5]): 32%
Duration (Cavia porcellus [6]): 6 min

IC50 (Phosphodiesterase 4A): 0.5 µM
SMILES: COc1ccc(C(=O)Nc2c(C)nsc2Br)cc1OC1CCCC1

IC50 (Phosphodiesterase 4A): 0.001 µM
SMILES: COc1ccc(C(=O)Nc2c(Cl)cncc2Cl)cc1OC1CC2CCC1C2 (stereo in doubt; (-)16f)

IC50 (Cavia porcellus [4]): 0.16 µM
SMILES: COc1ccc(C2CNC(=O)C2)cc1OC1CCCC1 (stereo not drawn) [ROLIPRAM]
Duration (Cavia porcellus [10]): 15 min
Reduction (Cavia porcellus [10]): 15%
Duration (Cavia porcellus [9]): 38 min
Reduction (Cavia porcellus [9]): 58%
Duration (Cavia porcellus [5]): 29 min
Reduction (Cavia porcellus [5]): 48%

IC50 (Phosphodiesterase 4A): 0.1 µM
IC50 [1]: > 1000 µM
IC50 [2]: > 1000 µM
SMILES: COc1ccc(C(=O)Nc2c(C)cccc2Cl)cc1OC1CCCC1

IC50 (Phosphodiesterase 4A): > 1000 µM
SMILES: COc1ccc(C(=O)Nc2ccccc2Cl)cc1OC(=O)C1CCCC1

IC50 (Phosphodiesterase 4A): 0.085 µM
SMILES: COc1ccc(C(=O)Nc2c(F)cnc(F)c2F)cc1OC1CCCC1

IC50 (Phosphodiesterase 4A): > 1000 µM
SMILES: COc1ccc(C(=O)NCc2ccccc2Cl)cc1OC1CCCC1

IC50 (Phosphodiesterase 4A): 0.035 µM
SMILES: COc1ccc(C(=O)Nc2c(C)cncc2C)cc1OC1CCCC1
